In ChEMBL document CHEMBL1133766, “Enkephalin glycopeptide analogues produce analgesia with reduced dependence liability” (J Med Chem, 2000):

Tests used:
Mus musculus = organism: Mus musculus; assay: (§1) Opioid receptor activity was evaluated using mouse vas deferens (MVD) assay; type: functional, organism-based
[1] = biological target: Delta-type opioid receptor (Homo sapiens, UniProt P41143); assay: Binding affinity towards Opioid receptor delta 1 was evaluated
Mu-type opioid receptor = Mu-type opioid receptor (Homo sapiens, UniProt P35372); assay: Binding affinity towards Opioid receptor mu 1 was evaluated
[2] = (§2) Opioid receptor activity was evaluated using guinea pig ileum (GPI) assay; type: functional, tissue-based; conditions: Cavia porcellus
Rattus norvegicus [3] = assay: Amount of the drug required to produce 50% antinociception when administered subcutaneously; value ranges from 4.9-10.00; type: functional
Method in brief: (§3)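 55 °C tail-flick test after a single injection by the route named in the line, with graded doses giving a dose-response. % antinociception = 100 × [test latency − control latency]/[15 − control latency]. A50 is the amount of drug giving 50% antinociception, derived from the dose-response curve.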

Rattus norvegicus [4] = assay: Amount of the drug required to produce 50% antinociception when administered intracerebroventricularly; value ranges from 0.01-0.04; type: functional; method in brief: as §3
Rattus norvegicus [5] = assay: Amount of the drug required to produce 50% antinociception when administered intraperitoneally; value ranges from 21.2-55.5; type: functional; method in brief: as §3
Rattus norvegicus [6] = assay: Amount of the drug required to produce 50% antinociception when administered intravenously; value ranges from 8.5-15.2; type: functional; method in brief: as §3
[7] = as §2; type: tissue-based; conditions: Cavia porcellus
Opioid receptor = Opioid receptor (Mus musculus, UniProt P42866+P32300+P33534); assay: as §1; type: tissue-based
Rattus norvegicus [8] = assay: Amount of the drug required to produce 50% antinociception when administered subcutaneously; value ranges from 15.9-26.0; type: functional; method in brief: as §3
Rattus norvegicus [9] = assay: Amount of the drug required to produce 50% antinociception when administered intracerebroventricularly; value ranges from 0.05-0.09; type: functional; method in brief: as §3
Rattus norvegicus [10] = assay: Amount of the drug required to produce 50% antinociception when administered intraperitoneally; value ranges from 124.0-151.8; type: functional; method in brief: as §3
Rattus norvegicus [11] = assay: Amount of the drug required to produce 50% antinociception when administered intravenously; value ranges from 35.4-60.7; type: functional; method in brief: as §3
Rattus norvegicus [12] = assay: Amount of the drug required to produce 50% antinociception when administered intracerebroventricularly; value ranges from 1.8-4.2; type: functional; method in brief: as §3
Rattus norvegicus [13] = assay: Amount of the drug required to produce 50% antinociception when administered intraperitoneally; value ranges from 11.8-18.0; type: functional; method in brief: as §3
Rattus norvegicus [14] = assay: Amount of the drug required to produce 50% antinociception when administered intravenously; value ranges from 4.9-7.9; type: functional; method in brief: as §3
Rattus norvegicus [15] = assay: Amount of the drug required to produce 50% antinociception when administered subcutaneously; value ranges from 10.2-17.0; type: functional; method in brief: as §3

Mu-type opioid receptor, sequence (P35372 whole entry): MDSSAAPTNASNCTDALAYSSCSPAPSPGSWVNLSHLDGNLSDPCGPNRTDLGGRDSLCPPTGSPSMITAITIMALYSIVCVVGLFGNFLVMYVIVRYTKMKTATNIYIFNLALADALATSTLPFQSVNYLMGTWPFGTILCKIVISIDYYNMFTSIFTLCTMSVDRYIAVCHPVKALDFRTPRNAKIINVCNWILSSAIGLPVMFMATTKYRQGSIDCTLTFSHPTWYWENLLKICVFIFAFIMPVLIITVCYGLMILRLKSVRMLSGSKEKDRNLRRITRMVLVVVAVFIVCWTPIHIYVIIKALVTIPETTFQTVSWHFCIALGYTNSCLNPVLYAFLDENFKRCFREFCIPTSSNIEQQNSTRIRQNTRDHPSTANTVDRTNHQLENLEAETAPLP
Delta-type opioid receptor, sequence (P41143 whole entry): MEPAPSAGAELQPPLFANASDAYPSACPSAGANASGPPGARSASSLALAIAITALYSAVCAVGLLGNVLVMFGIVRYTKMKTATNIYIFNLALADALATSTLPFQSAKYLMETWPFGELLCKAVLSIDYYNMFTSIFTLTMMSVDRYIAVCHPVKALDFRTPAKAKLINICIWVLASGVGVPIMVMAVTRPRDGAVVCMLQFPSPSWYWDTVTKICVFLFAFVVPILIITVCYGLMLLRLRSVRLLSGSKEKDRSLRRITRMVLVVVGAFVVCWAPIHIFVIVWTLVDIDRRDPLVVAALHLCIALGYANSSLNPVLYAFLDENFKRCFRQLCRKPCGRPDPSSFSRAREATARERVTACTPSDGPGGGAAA

Q: With `CC(C)C[C@H](NC(=O)[C@H](Cc1ccccc1)NC(=O)CNC(=O)[C@H](NC(=O)[C@@H](N)Cc1ccc(O)cc1)[C@H](C)O)C(=O)N[C@@H](CO[C@H]1O[C@@H](CO)[C@H](O)[C@@H](O)[C@H]1O)C(N)=O` [listing 1 of 2 here] as the molecule, how does the IC50 (Mus musculus) read?
A: Its IC50 is 1.6 nM.

Q: What about the IC50 [1] of the same molecule?
A: Its IC50 is 3.4 nM.

Q: And the IC50 (Mu-type opioid receptor)?
A: The IC50 was 8.2 nM.

Q: And the IC50 [2]?
A: The IC50 was 33.8 nM.

Q: With `CC(C)C[C@H](NC(=O)[C@H](Cc1ccccc1)NC(=O)CNC(=O)[C@H](NC(=O)[C@@H](N)Cc1ccc(O)cc1)[C@H](C)O)C(=O)N[C@@H](CO[C@H]1O[C@@H](CO)[C@H](O)[C@@H](O)[C@H]1O)C(N)=O` [listing 2 of 2 here] as the molecule, how does the A50 (Rattus norvegicus [3]) read?
A: The A50 was 7.2 mM/kg.

Q: What about the A50 (Rattus norvegicus [4]) of the same molecule?
A: Its A50 is 0.02 nM.

Q: What about the A50 (Rattus norvegicus [5]) of the same molecule?
A: Its A50 is 34.3 mM/kg.

Q: And the A50 (Rattus norvegicus [6])?
A: The A50 was 11.4 mM/kg.

Q: Which results are given for `CC(C)C[C@H](NC(=O)[C@H](Cc1ccccc1)NC(=O)CNC(=O)[C@H](NC(=O)[C@@H](N)Cc1ccc(O)cc1)[C@H](C)O)C(=O)N[C@@H](CO)C(N)=O` [listing 1 of 2 here]?
A: IC50 [7]: 25 nM; IC50 (Opioid receptor): 2.7 nM; IC50 [1]: 2.4 nM; IC50 (Mu-type opioid receptor): 4 nM

Q: Which A50 (Rattus norvegicus [8]) does the source give for `CC(C)C[C@H](NC(=O)[C@H](Cc1ccccc1)NC(=O)CNC(=O)[C@H](NC(=O)[C@@H](N)Cc1ccc(O)cc1)[C@H](C)O)C(=O)N[C@@H](CO)C(N)=O` [listing 2 of 2 here] here?
A: Its A50 is 20.3 mM/kg.

Q: And the A50 (Rattus norvegicus [9])?
A: Its A50 is 0.07 nM.

Q: And the A50 (Rattus norvegicus [10])?
A: The A50 was 137.2 mM/kg.

Q: And the A50 (Rattus norvegicus [11])?
A: Its A50 is 46.4 mM/kg.

Q: Which A50 (Rattus norvegicus [12]) does the source give for `CN1CC[C@]23c4c5ccc(O)c4O[C@H]2[C@@H](O)C=C[C@H]3[C@H]1C5` [MORPHINE] here?
A: The A50 was 2.7 nM.

Q: And the A50 (Rattus norvegicus [13])?
A: Its A50 is 14.6 mM/kg.

Q: And the A50 (Rattus norvegicus [14])?
A: The A50 was 6.3 mM/kg.

Q: And the A50 (Rattus norvegicus [15])?
A: Its A50 is 13.2 mM/kg.
